Activity calls are given as the source filed them. The calls are words filed in the database; no cut-off is given here.
How the values were obtained:
[1] = target: Kappa-type opioid receptor (Mus musculus) (UniProt P33534); experiment: Agonist activity at mouse KOR expressed in CHO cell membranes assessed as stimulation of [35S]-GTPgammaS binding by measuring maximal efficacy incubated for 60 mins by scintillation spectroscopy analysis relative to U50,488H; settings: Membrane, filed as agonist
Procedure, shortened: (§1)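 CHO cell membranes stably expressing cloned mouse opioid receptors; agonist-stimulated [35S]GTPγS binding. […] Three independent experiments, each in triplicate.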

Mus musculus [2] = experiment: Antinociceptive activity in sc dosed 129Sv6 mouse model assessed as peak effect measured at 15 mins by radiant heat tail flick assay; type: functional; settings: 129Sv6, 0.25 h
[3] = target: Mu-type opioid receptor (Mus musculus) (UniProt P42866); experiment: Partial agonist activity at mouse MOR expressed in CHO cell membranes assessed as stimulation of [35S]-GTPgammaS binding by measuring maximal efficacy incubated for 60 mins by scintillation spectroscopy analysis relative DAMGO; settings: Membrane, filed as partial agonist
Chain of Mu-type opioid receptor (Mus musculus) (P42866 whole entry): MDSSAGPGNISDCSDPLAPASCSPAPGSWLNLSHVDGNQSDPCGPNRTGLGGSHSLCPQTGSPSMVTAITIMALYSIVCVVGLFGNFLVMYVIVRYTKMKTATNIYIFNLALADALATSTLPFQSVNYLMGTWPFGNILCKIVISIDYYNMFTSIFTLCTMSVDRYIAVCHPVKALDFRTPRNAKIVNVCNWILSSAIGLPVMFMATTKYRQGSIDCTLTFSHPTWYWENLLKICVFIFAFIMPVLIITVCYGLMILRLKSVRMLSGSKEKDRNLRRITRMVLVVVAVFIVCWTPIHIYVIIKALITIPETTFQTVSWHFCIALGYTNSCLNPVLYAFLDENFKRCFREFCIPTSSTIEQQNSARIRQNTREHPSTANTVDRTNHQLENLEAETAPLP
Procedure, shortened: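 Membranes from CHO cells stably expressing mouse MOR were used in an agonist-stimulated [35S]GTPγS binding assay. […] Data are from three independent experiments, each run in triplicate.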

[4] = target: Mu-type opioid receptor (Mus musculus) (UniProt P42866); experiment: Agonist activity at mouse MOR expressed in CHO cell membranes assessed as stimulation of [35S]-GTPgammaS binding by measuring maximal efficacy incubated for 60 mins by scintillation spectroscopy analysis relative DAMGO; settings: Membrane, filed as agonist; procedure, shortened: as §1
[5] = target: Kappa-type opioid receptor (Mus musculus) (UniProt P33534); experiment: (§2) Agonist activity at mouse KOR expressed in CHO cell membranes assessed as stimulation of [35S]-GTPgammaS binding incubated for 60 mins by scintillation spectroscopy analysis; settings: Membrane
Procedure, shortened: (§3)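 CHO cell membranes stably expressing cloned mouse opioid receptors; agonist-stimulated [35S]GTPγS binding. Three independent experiments, each in triplicate.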

[6] = target: T1, Delta-type opioid receptor (Mus musculus, UniProt P32300); experiment: (§4) Antagonist activity at mouse DOR expressed in CHO cell membranes assessed as inhibition of DPDPE induced [35S]-GTPgammaS binding incubated for 60 mins by scintillation spectroscopy analysis; parameters: species or system Membrane
T1 sequence (P32300 whole entry): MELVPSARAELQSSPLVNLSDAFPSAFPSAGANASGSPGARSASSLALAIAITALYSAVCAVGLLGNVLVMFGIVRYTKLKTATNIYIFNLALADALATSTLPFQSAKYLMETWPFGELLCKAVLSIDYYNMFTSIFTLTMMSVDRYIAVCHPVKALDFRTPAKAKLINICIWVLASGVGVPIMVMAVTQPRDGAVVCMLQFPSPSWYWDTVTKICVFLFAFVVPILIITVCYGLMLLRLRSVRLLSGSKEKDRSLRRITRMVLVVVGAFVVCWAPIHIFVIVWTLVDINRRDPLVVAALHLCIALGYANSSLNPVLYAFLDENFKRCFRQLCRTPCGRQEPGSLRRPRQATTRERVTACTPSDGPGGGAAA

Mu-type opioid receptor [7] = target: T2, Mu-type opioid receptor (Mus musculus, UniProt P42866); experiment: Agonist activity at mouse MOR expressed in CHO cell membranes assessed as stimulation of [35S]-GTPgammaS binding incubated for 60 mins by scintillation spectroscopy analysis; parameters: species or system Membrane; procedure, shortened: as §3
T2 sequence (P42866 whole entry): as the sequence (P42866 whole entry) above

Mu-type opioid receptor [8] = target: T2, Mu-type opioid receptor; experiment: Displacement of [125]IBNtxA from mouse MOR stably expressed in CHO cell membranes incubated for 90 mins; parameters: species or system Membrane
Procedure, shortened: (§5)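 MOR: 50 mM potassium phosphate with 5 mM MgSO4, 20 μg/mL protein. KOR and DOR: 50 mM potassium phosphate pH 7.0, 40 μg/mL protein. 25 °C, 90 min; glass-fiber filtration; levallorphan 8 μM defines nonspecific binding. Ki from IC50; at least three replicates.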

[9] = target: T3, Kappa-type opioid receptor (Mus musculus, UniProt P33534); experiment: as §2; parameters: species or system Membrane; procedure, shortened: as §3
T3 sequence (P33534 whole entry): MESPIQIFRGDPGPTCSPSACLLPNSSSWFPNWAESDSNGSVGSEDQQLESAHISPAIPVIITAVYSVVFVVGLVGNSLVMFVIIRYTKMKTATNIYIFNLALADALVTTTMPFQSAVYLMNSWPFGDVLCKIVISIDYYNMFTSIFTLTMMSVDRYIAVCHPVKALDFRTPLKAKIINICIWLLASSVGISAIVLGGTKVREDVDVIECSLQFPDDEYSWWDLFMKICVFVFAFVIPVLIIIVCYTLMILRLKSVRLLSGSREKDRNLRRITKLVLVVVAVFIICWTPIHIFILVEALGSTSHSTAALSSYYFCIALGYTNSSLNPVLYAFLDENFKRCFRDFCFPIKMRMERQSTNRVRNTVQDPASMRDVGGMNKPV

[10] = target: T1, Delta-type opioid receptor; experiment: Displacement of [125]IBNtxA from mouse DOR stably expressed in CHO cell membranes incubated for 90 mins; parameters: species or system Membrane; procedure, shortened: as §5
[11] = target: T3, Kappa-type opioid receptor; experiment: Displacement of [125]IBNtxA from mouse KOR stably expressed in CHO cell membranes incubated for 90 mins; parameters: species or system Membrane; procedure, shortened: as §5
Mus musculus [12] = species on record: Mus musculus; experiment: animal or person; settings: C57BL/6J, po, 0.5 h
Mus musculus [13] = species on record: Mus musculus; experiment: animal or person; settings: 129Sv6, 0.5 h
Mus musculus [14] = species on record: Mus musculus; experiment: animal or person; settings: 129Sv6, po, 1 h
[15] = target: Mu-type opioid receptor (Mus musculus) (UniProt P42866); experiment: Potency index, ratio of mitragynine EC50 to test compound EC50 for agonist activity at mouse MOR expressed in CHO cell membranes assessed as stimulation of [35S]-GTPgammaS binding incubated for 60 mins by scintillation spectroscopy analysis; settings: Membrane
[16] = Drug concentration in C57BL/6J mouse plasma at 1 mg/kg, sc measured after 20 mins by LC-MS/MS analysis; type: ADME, organism-based
Mus musculus [17] = experiment: Potency index, ratio of morphine ED50 to test compound ED50 for antinociceptive activity in po dosed C57BL/6J mouse model assessed as peak effect measured at 20 mins by radiant heat tail flick assay; type: functional
Mus musculus [18] = experiment: Potency index, ratio of morphine ED50 to test compound ED50 for antinociceptive activity in po dosed 129Sv6 mouse model assessed as peak effect measured at 15 mins by radiant heat tail flick assay; type: functional; settings: 0.25 h
[19] = Toxicity in C57BL/6J mouse assessed as hyperlocomotion at 1 mg/kg, sc measured after 20 mins; type: organism-based; settings: in vivo
[20] = Drug concentration in C57BL/6J mouse brain at 1 mg/kg, sc measured after 20 mins by LC-MS/MS analysis; type: ADME, organism-based; settings: read-out: Ct
Mus musculus [21] = experiment: Antinociceptive activity in po dosed C57BL/6J mouse model assessed as peak effect measured at 20 mins by radiant heat tail flick assay; type: functional
[22] = target: Mu-type opioid receptor (Mus musculus) (UniProt P42866); experiment: Potency index, ratio of mitragynine Ki to test compound Ki for displacement of [125]IBNtxA from mouse MOR stably expressed in CHO cell membranes incubated for 90 mins; settings: Membrane
[23] = Toxicity in C57BL/6J mouse assessed as conditioned place preference at 1 mg/kg, sc; type: organism-based; settings: in vivo
Procedure, shortened: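 C57BL/6J mice (n = 18–24) were habituated to a two-compartment apparatus for 3 h per day over 2 days, then given a 20 min pre-conditioning baseline test. Conditioning used 20 min sessions with drug at 1 mg/kg/d sc or saline. On test day mice explored freely for 20 min, and a difference score was calculated.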

[24] = target: Delta-type opioid receptor (Mus musculus) (UniProt P32300); experiment: as §4; settings: Membrane
Chain of Delta-type opioid receptor (Mus musculus) (P32300 whole entry): as the sequence (P32300 whole entry) above

[25] = Toxicity in MOR knock out C57BL/6J mouse at 50 mg/kg, sc in presence of norbinaltorphimine; type: organism-based; settings: in vivo
[26] = Toxicity in sc dosed C57BL/6J mouse assessed as lethality at 50 mg/kg, sc; type: organism-based; settings: in vivo, read-out: Activity
Procedure, shortened: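 Opioid-naïve C57BL/6J mice (n = 4) were given a single 50 mg/kg subcutaneous dose in DMSO/solutol/saline (1:1:8) and observed for lethality, reported as percent of animals dying.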

Mus musculus [27] = species on record: Mus musculus; experiment: Antinociceptive activity in mouse; type: functional, organism-based
[28] = Toxicity in MOR knock out C57BL/6J mouse at 50 mg/kg, sc in presence of naltrindole; type: organism-based; settings: in vivo
[29] = Drug concentration in C57BL/6J mouse brain at 30 mg/kg, po measured after 24 hrs by LC-MS/MS analysis; type: ADME, organism-based; settings: in vivo, BLD = below limit of detection
[30] = Toxicity in C57BL/6J mouse at 50 mg/kg, sc in presence of norbinaltorphimine; type: organism-based; settings: in vivo
[31] = Toxicity in 129Sv6 mouse assessed as fatality at 10 ug, IT; settings: in vivo, other, dose 10 µg
[32] = Toxicity in C57BL/6J mouse at 50 mg/kg, sc in presence of naltrindole; type: organism-based; settings: in vivo
[33] = Drug concentration in C57BL/6J mouse plasma at 30 mg/kg, po measured after 24 hrs by LC-MS/MS analysis; type: ADME, organism-based; settings: in vivo, BLD = below limit of detection
[34] = Toxicity in CD1 mouse assessed as fatality at 10 ug, IT; settings: in vivo, other, dose 10 µg
[35] = Toxicity in sc dosed 129Sv6 mouse assessed as lethality; type: organism-based; settings: in vivo
Procedure, shortened: (§6)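 Groups of mice (n = 6 per dose) received graded subcutaneous doses in DMSO/solutol/saline (1:1:8) and were scored for lethality. […] Strains were 129Sv6 for line 3 and CD1 for […], both purchased from Jackson Laboratories.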

[36] = Toxicity in sc dosed CD1 mouse assessed as lethality; type: organism-based; settings: in vivo; procedure, shortened: as §6

Chain of Kappa-type opioid receptor (Mus musculus) (P33534 whole entry): as the sequence (P33534 whole entry) above

CC[C@@H]1CN2CCc3c([nH]c4cccc(OC)c34)[C@H]2C[C@@H]1/C(=C\OC)C(=O)OC
Emax [1]: 58%
ED50 (Mus musculus [2]): > 100 mg/kg
Emax [3]: 45%

CC[C@H]1CN2CCc3c([nH]c4cccc(OC)c34)[C@@H]2C[C@@H]1/C(=C\OC)C(=O)OC
Emax [4]: 43%
Activity [5]: inactive

C=C[C@H]1CN2CCc3c([nH]c4cccc(OC)c34)[C@@H]2C[C@@H]1/C(=C\OC)C(=O)OC
IC50 [6]: > 10000 nM
Emax [1]: 57%
EC50 (Mu-type opioid receptor [7]): 9380 nM
ED50 (Mus musculus [2]): > 100 mg/kg
Ki (Mu-type opioid receptor [8]): 666 nM
Emax [4]: 54%
EC50 [9]: 3590 nM
Ki [10]: 3390 nM
Ki [11]: 883 nM

CN1CC[C@]23c4c5ccc(O)c4O[C@H]2[C@@H](O)C=C[C@H]3[C@H]1C5 [MORPHINE]
ED50 (Mus musculus [12]): 4.73 mg/kg
ED50 (Mus musculus [2]): 0.68 mg/kg
ED50 (Mus musculus [13]): 0.7 mg/kg
ED50 (Mus musculus [14]): 3.3 mg/kg

CC[C@@H]1CN2CC[C@@]3(O)C(=Nc4cccc(OC)c43)[C@@H]2C[C@@H]1/C(=C\OC)C(=O)OC
Ratio EC50 [15]: 4
concentration at 20 min [16]: 270 nM
Ratio ED50 (Mus musculus [17]): 3
Ratio ED50 (Mus musculus [18]): 3
ED50 (Mus musculus [2]): 0.2 mg/kg
Activity [19]: Non-Toxic
concentration at 20 min [20]: 450 nM
ED50 (Mus musculus [21]): 0.3 mg/kg
Ratio Ki [22]: 6
Activity [23]: Toxic

CC[C@@H]1C[N+]2([O-])CCc3c([nH]c4cccc(OC)c34)[C@@H]2C[C@@H]1/C(=C\OC)C(=O)OC (stereo not given in full)
Ki (Mu-type opioid receptor [8]): 6900 nM
Ki [10]: 4140 nM
Ki [11]: 7180 nM

CC[C@@H]1CN2CCc3c([nH]c4cccc(O)c34)[C@@H]2C[C@@H]1/C(=C\OC)C(=O)OC
inhibition [24]: inactive
Emax [1]: 87%
ED50 (Mus musculus [2]): > 100 mg/kg
Ki (Mu-type opioid receptor [8]): 216 nM
Emax [4]: 62%
EC50 [9]: 858 nM
Ki [10]: 1880 nM
Ki [11]: 1180 nM

CC[C@@H]1CN2CCc3c([nH]c4cccc(O[C@@H]5O[C@H](C(=O)O)[C@@H](O)[C@H](O)[C@H]5O)c34)[C@@H]2C[C@@H]1/C(=C\OC)C(=O)OC
inhibition [24]: inactive
Emax [1]: 98%
EC50 (Mu-type opioid receptor [7]): 5780 nM
ED50 (Mus musculus [2]): > 30 mg/kg
Ki (Mu-type opioid receptor [8]): 1670 nM
Emax [4]: 102%
EC50 [9]: 1140 nM
Ki [10]: 3240 nM
Ki [11]: 1270 nM

CO/C=C(/C(=O)OC)[C@@H]1CCN2CC[C@]3(Nc4cccc(OC)c4C3=O)[C@@H]2C1
concentration at 20 min [16]: 410 nM
Ratio ED50 (Mus musculus [17]): 2
Ratio ED50 (Mus musculus [18]): 2
ED50 (Mus musculus [2]): 0.3 mg/kg
Activity [19]: Non-Toxic
concentration at 20 min [20]: 70 nM
ED50 (Mus musculus [21]): 0.26 mg/kg

CC[C@@H]1C[N+]2=C(C[C@@H]1/C(=C\OC)C(=O)OC)c1[nH]c3cccc(OC)c3c1CC2
IC50 [6]: 1100 nM
Activity [25]: Toxic
mortality [26]: 100%
Activity (Mus musculus [27]): inactive
Activity [28]: Toxic
Emax [1]: 64%
Ct [29]: Bld
Activity [30]: Toxic
EC50 (Mu-type opioid receptor [7]): 67.5 nM
Activity [31]: Toxic
ED50 (Mus musculus [2]): > 100 mg/kg
Ki (Mu-type opioid receptor [8]): 34.1 nM
Activity [32]: Toxic
Cp [33]: Bld
Activity [34]: Toxic
LD50 [35]: 48.4 mg/kg
EC50 [9]: 166 nM
Ki [10]: 49.1 nM
LD50 [36]: 74 mg/kg
Ki [11]: 125 nM

— ChEMBL document CHEMBL5233277, “Oxidative Metabolism as a Modulator of Kratom's Biological Actions” (J Med Chem, 2021)
